Test results: ChEMBL document CHEMBL4699442, “Discovery of Soft-Drug Topical Tool Modulators of Sphingosine-1-phosphate Receptor 1 (S1PR1)” (ACS Med Chem Lett, 2019)
Each block holds one compound with its values, some of them ahead of it.

Experiments:
[1] = Metabolic stability in human Hepatocyte assessed as intrinsic clearance at 1 uM incubated for 90 mins by UPLC-MS/MS analysis; type: ADME, tissue-based; details: hepatocytes
How it was run: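 Human hepatocytes were incubated with compound to capture phase 2 and other metabolism.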

[2] = Dissociation constant, pKa of compound by potentiometric fast UV-metric titration method; type: physicochemical
[3] = Lipophilicity, logD of compound at pH 7.4 by RP-HPLC analysis; type: physicochemical; details: buffer
[4] = Metabolic stability in human skin S9 cells assessed as half life at 0.5 uM incubated for 180 mins by UPLC-MS/MS analysis; type: ADME, subcellular, Zone of skin; details: s9, 3 h
How it was run: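 Skin S9 fraction was incubated with compound in the presence of enzymatic cofactors. Stability was followed over 180 min, n = 1.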

[5] = Stability of compound in DMSO assessed as decrease in purity incubated for 24 hrs; type: physicochemical
How it was run: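 Compound was held in DMSO solution and its stability judged after 24 h. Single determination, n = 1.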

Compound: CCC/N=C1\S/C(=C\c2ccc(O)cn2)C(=O)N1c1ccccc1C
CLH [1]: 7.9 mL/min/g | pKa [2]: 7.1 | logD [3]: 3

Compound: CCC/N=C1\S/C(=C\c2ccc(OC[C@H](O)CO)c(Cl)c2)C(=O)N1c1ccccc1C [PONESIMOD]
t1/2 [4]: > 180 min

Compound: COCC/N=C1\S/C(=C\c2ccc(O)c(Cl)c2)C(=O)N1c1ccccc1C
logD [3]: 2.9

Compound: CCC/N=C1\S/C(=C\c2ccc(O)c(Cl)c2)C(=O)N1C(C)C
logD [3]: > 4.3

Compound: CCC/N=C1\S/C(=C\c2ccc(O)c(Cl)c2)C(=O)N1c1ccccc1OC
logD [3]: 3.3

Compound: CCC/N=C1\S/C(=C\c2ccc(O)c(Cl)c2)C(=O)N1C1CC1
logD [3]: 3.4

Compound: CCC/N=C1\S/C(=C\c2ccc(O)c(C(F)(F)F)c2)C(=O)N1c1ccccc1C
CLH [1]: 4.2 mL/min/g | pKa [2]: 6.6 | logD [3]: 3.8

Compound: CCC/N=C1\S/C(=C\c2ccc(O)cc2)C(=O)N1c1ccccc1C
CLH [1]: 1.7 mL/min/g | pKa [2]: 8.3 | logD [3]: 3.5

Compound: CCC/N=C1\S/C(=C\c2ccc(O)c(Br)c2)C(=O)N1c1ccccc1C
CLH [1]: 6 mL/min/g | pKa [2]: 6.4 | logD [3]: 3.9

Compound: CCC/N=C1\S/C(=C\c2ccc(O)c(Cl)c2)C(=O)N1C1CCS(=O)(=O)CC1
logD [3]: 2.6

Compound: CCC/N=C1\S/C(=C\c2ccc(O)c(Cl)c2)C(=O)N1c1ccccc1O
logD [3]: 2.7

Compound: CCC/N=C1\S/C(=C\c2ccc(O)c(Cl)c2)C(=O)N1C1CCOCC1
logD [3]: 3.7

Compound: Cc1ccccc1N1C(=O)/C(=C/c2ccc(O)c(Cl)c2)S/C1=N\CCO
logD [3]: 1.9

Compound: Cc1ccccc1N1C(=O)/C(=C/c2ccc(O)c(Cl)c2)S/C1=N\CCCF
logD [3]: 3.4

Compound: Cc1ccccc1N1C(=O)/C(=C/c2ccc(O)c(Cl)c2)S/C1=N\C1COC1
logD [3]: 2.6

Compound: CCC/N=C1\S/C(=C\c2ccc(O)c(Cl)c2)C(=O)N1c1ccccc1C
CLH [1]: 8.4 mL/min/g | pKa [2]: 6.8 | logD [3]: 3.8

Compound: CCC/N=C1\S/C(=C\c2ccc(O)c(Cl)c2)C(=O)N1C1CCN(C)C(=O)C1 (racemic)
logD [3]: 0.6

Further lines, results first:

CLH [1]: 31 mL/min/g | pKa [2]: 8.5 | logD [3]: 3.8
Compound: CCC/N=C1\S/C(=C\c2ccc(O)c(C)c2)C(=O)N1c1ccccc1C

t1/2 [4]: 8.3 min
Compound: CCC/N=C1\S/C(=C\c2ccc(OC(C)=O)c(C(F)(F)F)c2)C(=O)N1c1ccccc1C

Stabilty [5]: Unstable
Compound: CCC/N=C1\S/C(=C\c2ccc(OC(=O)COC)c(C)c2)C(=O)N1c1ccccc1C

t1/2 [4]: > 180 min
Compound: CCC/N=C1\S/C(=C\c2ccc(OC(=O)C(C)(C)C)c(C)c2)C(=O)N1c1ccccc1C

t1/2 [4]: 21 min
Compound: CCC/N=C1\S/C(=C\c2ccc(OC(=O)C(C)C)c(C)c2)C(=O)N1c1ccccc1C

t1/2 [4]: 4.8 min
Compound: CCC/N=C1\S/C(=C\c2ccc(OC(=O)CCOC)c(C)c2)C(=O)N1c1ccccc1C

t1/2 [4]: 8.8 min
Compound: CCC/N=C1\S/C(=C\c2ccc(OC(C)=O)c(Br)c2)C(=O)N1c1ccccc1C

t1/2 [4]: 7.3 min
Compound: CCC/N=C1\S/C(=C\c2ccc(OC(C)=O)c(C)c2)C(=O)N1c1ccccc1C

CLH [1]: 12 mL/min/g | pKa [2]: 8.6 | logD [3]: 4.3
Compound: CCC/N=C1\S/C(=C\c2ccc(O)c(C(C)C)c2)C(=O)N1c1ccccc1C

t1/2 [4]: 8.2 min
Compound: CCC/N=C1\S/C(=C\c2ccc(OC(=O)CCO)c(C)c2)C(=O)N1c1ccccc1C

Stabilty [5]: Unstable
Compound: CCC/N=C1\S/C(=C\c2ccc(OC(=O)CN(C)C)c(C)c2)C(=O)N1c1ccccc1C
